Measured values gathered from unrelated publications.
TACR1: Substance-P receptor (TACR1, Homo sapiens, UniProt P25103)
HTR2B: 5-hydroxytryptamine receptor 2B (HTR2B, Homo sapiens, UniProt P41595)
mraY: mraY (Staphylococcus aureus, UniProt Q2FZ93)

CCN1/C(=C/C(C)=O)Sc2ccc(F)cc21
inhibition (TACR1; ligand displacement, radioligand; 10 µM): 20.8%

COc1cc2c3c(c1OC)-c1c(OC)ccc(NC(C)=O)c1CC3N(C)CC2 (stereo not drawn)
inhibition (HTR2B; ligand displacement, radioligand; 10 µM): 20%

CCCCCCC#Cc1cncc(-c2nnc(SC[C@H]3O[C@@H](n4ccc(=O)[nH]c4=O)[C@H](O)[C@@H]3O)n2C)c1
inhibition (mraY; cell-free assay, inhibitor; 250 µM): 0%

COc1cc2c3c(c1OC)-c1c(OC)ccc(-c4ccc(C#N)cc4)c1CC3N(C)CC2 (stereo not drawn)
inhibition (5-hydroxytryptamine receptor 2C (HTR2C, Homo sapiens, UniProt P28335); ligand displacement, radioligand; 10 µM): 24%

NC/C(=C\F)COc1cccc(Cn2c(=S)[nH]c(=O)c3[nH]cnc32)c1
inhibition (B2 bradykinin receptor (BDKRB2, Homo sapiens, UniProt P30411); ligand displacement, radioligand; 10 µM): < 50%

Cc1cc(F)cc2c(CCC(=O)N[C@@H]3C(=O)NC[C@H]3O)c(-c3ccc(F)cc3)[nH]c12
inhibition (TACR1; cell-free assay; 10 µM): 25%

CCCCCCC#Cc1cncc(-c2nnc(SC[C@H]3O[C@@H](n4ccc(=O)[nH]c4=O)[C@H](O)[C@@H]3O)n2CCCN)c1
inhibition (mraY; cell-free assay, inhibitor; 250 µM): 44%

CC[N+]1(C)CCc2cc(OC)c(OC)c3c2C1Cc1cccc(OC)c1-3 (stereo not drawn)
inhibition (HTR2B; ligand displacement, radioligand; 10 µM): 26%

CCCCCCC#Cc1cncc(-c2nnc(SCc3cc([N+](=O)[O-])cc([N+](=O)[O-])c3)n2CCO)c1
inhibition (mraY; cell-free assay, inhibitor; 250 µM): 55%

COc1cc2c3c(c1OC)-c1c(OC)ccc(N4CCOCC4)c1CC3N(C)CC2 (stereo not drawn)
inhibition (HTR2B; ligand displacement, radioligand; 10 µM): 80%

CCCCCCC#Cc1cncc(-c2nnc(SCc3cc(C(F)(F)F)cc(C(F)(F)F)c3)n2CCCN)c1
inhibition (mraY; cell-free assay, inhibitor; 250 µM): 53%

C#Cc1cc(-c2cc(Nc3nc(N[C@@H](C)c4ccc(F)cn4)ncc3Cl)n[nH]2)ccc1C=O
inhibition (Serine/threonine-protein kinase SIK1 (SIK1, Homo sapiens, UniProt P57059); enzyme activity, inhibitor; 0.2 µM): 82.4%
